Many of the other results were omitted from the sample, so hits are more common in it than they were.
bCat KO growth: beta-catenin-lacking colon tumor cell growth suppression | HCT116 beta-catenin knockout viability, CellTiter-Glo, 60 h; stronger effect = lower value | 1.5% of 140,000 active | AID 818 | viability, % at 10 µM;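 active = viability at or under a set limit, the compound median less 4 SD, cut at about 6% in these data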;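 also: 0% = Hyamine 1622 control at 20 µM and 100% = untreated cell control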
HUVEC prolif 384: inhibitors of human endothelial cell proliferation | 1.1% of 86,000 active | HUVEC proliferation, CellTiter-Glo luminescence, 72 h; stronger effect = lower value | viability, % at 10 µM (by protocol);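 active = viability at or below 30%; inactive = viability above 30%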;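 also: 100% = median luminescence of DMSO-only cell control wells on each plate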
H69AR inhibit: growth inhibitors of human H69AR lung tumor cells; viability, % at 10 µM; 6% of 85,000 active; H69AR lung tumor viability, ATP luminescence, 72 h; stronger effect = lower value;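 active = viability at or below 40%; inactive = viability above 40%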;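 also: multidrug resistant small cell line overexpressing MRP-1 efflux transporter; 100% = mean luminescence of untreated control wells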
Fibroblast inh: blocks proliferation of human lung fibroblasts; LL 47 human lung fibroblast viability, ATP luminescence; stronger effect = lower value; viability, % at 10 µM; 1.1% of 85,000 active; AID 719;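 active = viability at or below 50% in the single dose screen; inactive = viability above 50%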;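 also: compound exposure lasted 72 h before the ATP readout; 100% = median luminescence of untreated cell-only wells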
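Material: human lung fibroblast line LL 47, low passage; Evaluation: viability percentage against median untreated-cell control; Buffer or medium: 15% FBS in IMEM; Incubation: 72 h compound exposure at 37 °C after overnight plating; Dosing: 0.1% DMSO in all compound wells; Measured by: CellTiter-Glo luminescence.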
PTEN del growth: suppresses growth of cells with PTEN deletion | HCT116 PTEN-null viability, CellTiter-Glo, 60 h; stronger effect = lower value | viability, % at 10 µM | 1.2% of 140,000 active;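 active = viability at or below a set limit, 4 SD under the median of all tested compounds, cut at about 3.7% in these data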;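 also: PTEN knockout HCT116 line with beta catenin targeted HCT116 as companion control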
Starred values were filed as active, the others as inactive; / = no result shown.

SMILES | bCat KO growth | HUVEC prolif 384 | H69AR inhibit | Fibroblast inh | PTEN del growth
COc1ccc(OCCNC(=O)c2ccccc2OCC(=O)N2CCCCC2)cc1 | 79.0 | 85.8 | 31.0* | 92.1 | 74.8
CCCCC(O)(CCCC)C(=O)NN(C(=O)OC)c1ccccc1 | 83.4 | / | / | / | 74.8
Cc1ccc(NC(=O)COC(=O)c2cccc3c(=O)c(C)c(-c4ccccc4)oc23)cc1 | 111.1 | / | / | / | 96.5
COC(=O)c1cccc(Cn2c(Cl)c(/C=N/NC(=O)c3ccccc3Cl)sc2=O)c1 | 89.9 | 79.2 | 31.5* | 97.1 | 77.7
COc1ccccc1NC(=O)C(Sc1ccccc1)c1ccccc1 (stereo not drawn) | 82.9 | / | / | / | 72.9
Cc1ccc(C(=O)N/N=C\c2ccc([N+](=O)[O-])s2)cn1 | 2.4* | / | / | / | 2.6*
O=C(COC(=O)/C=C/c1ccc([N+](=O)[O-])cc1)NC(c1ccccc1)c1ccccc1 | 99.7 | / | / | / | 91.4
COC(=O)c1c(NC(=O)CC2Nc3ccccc3NC2=O)sc(C)c1C (stereo not drawn) | 1.6* | / | / | / | 1.9*
O=C(C#Cc1ccccc1)c1ccc([N+](=O)[O-])cc1 | 6.5 | 47.4 | 1.1* | 19.7* | 4.0
CC(C)(C)c1ccc(C2(C)NC(=O)N(CC(=O)c3ccc[nH]3)C2=O)cc1 (stereo not drawn) | 76.1 | 87.3 | 26.7* | 90.1 | 69.0
CCCCSc1nc(SCC(=O)NCc2ccco2)c2c3c(sc2n1)COC(C)(CC)C3 (stereo not drawn) | 75.5 | / | / | / | 73.8
CCN1C(=O)C(O)(CC(=O)c2ccc3c(c2)OCCO3)c2ccccc21 (stereo not drawn) | 104.4 | 99.6 | 102.5 | 96.8 | 93.1
COC(=O)CSc1nc2cc(OC)ccc2cc1C#N | 18.4 | 71.5 | 74.5 | 88.9 | 27.4
Cc1noc(C)c1COc1cccc(C(=O)OCC(=O)N2CC(=O)Nc3ccccc32)c1 | 19.1 | 60.4 | 22.5* | 59.4 | 18.7
O=C(O)C1CCCN1C(=O)OCc1ccccc1 (stereo not drawn) | 101.0 | 105.1 | 94.8 | 95.5 | 100.3
Cc1cc(NC(=O)CSc2nc3c(sc4ccccc43)c(=O)n2CCCN2CCOCC2)n[nH]1 | 11.8 | 84.9 | 33.3* | 38.7* | 91.2
O=C1NC(=S)N(c2cccc(Cl)c2)C12CCCCC2 | 95.7 | / | / | / | 98.4
CCOc1ccc(S(=O)(=O)Nc2cc(Cl)ccc2O)cc1 | 61.2 | 80.0 | 17.3* | 95.8 | 59.0
Cc1c(-c2nc(N)nc(Nc3ccccc3)n2)oc2ccccc12 | 57.9 | 62.3 | 14.5* | 97.3 | 48.8
CCOC(=O)c1c(NC(=O)COC(=O)CNC(=O)c2ccco2)sc(C(C)=O)c1C | 103.3 | / | / | / | 98.4
FC(F)(F)c1cc(C(F)(F)F)c2ccc(N3CCN(c4ccc(Cl)cc4)CC3)nc2n1 | 73.8 | / | / | / | 71.2
Fc1cccc2sc(Nc3nc4cc5c(cc4s3)OCCO5)nc12 | 71.1 | / | / | / | 84.3
CCN(C1CCCCC1)S(=O)(=O)c1ccc(S(=O)(=O)N(CC(=O)Nc2ccccc2)C2CC2)cc1 | 94.1 | 92.5 | 58.3 | 87.4 | 103.9
COC(=O)/C(=C\Nc1ccc(OC)cc1)NC(=O)c1ccc(Cl)cc1Cl | 64.8 | 74.6 | 36.2* | 88.4 | 76.9
CCNc1ccc(Br)cc(C(=O)/C=C/c2ccc(Cl)cc2Cl)c1=O | 2.5* | 21.1* | 0.4* | 92.4 | 2.2*
SMILES | bCat KO growth | HUVEC prolif 384 | H69AR inhibit | Fibroblast inh | PTEN del growth
CCCCOc1ccc(Br)cc1/C(C)=N/NC1=NCCN1 | 2.4* | 7.1* | 82.9 | 22.8* | 2.9*
CCOC(=O)N1CCC(NS(=O)(=O)c2cc3c(cc2Cl)NC(=O)CO3)CC1 | 3.9* | 65.2 | 24.9* | 60.2 | 4.2
CC1CC(C)(C)Nc2ccc(OC(=O)c3ccco3)cc21 (stereo not drawn) | 0.8* | 5.7* | 1.1* | 1.7* | 0.7*
CCOc1cc(-c2cc(-c3ccc(C)cc3)nc(N)c2C#N)ccc1O | 8.2 | 41.1 | 6.9* | 65.0 | 7.0
CCOC(=O)c1c(CSc2ccccc2)oc2ccc(O)cc12 | 85.2 | / | / | / | 93.8
O=C(CN1CCOCC1)Nc1ccc(OCc2ccccc2)cc1 | 85.8 | 85.7 | 6.9* | 102.1 | 81.2
Cc1cc(C)nc(N2CCN(c3nnnn3-c3ccccc3)CC2)n1 | 102.7 | 93.8 | 89.7 | 95.3 | 103.3
CN1Cc2cc(C(=O)c3ccccc3O)cnc2NC1=O | 98.7 | 90.2 | 24.7* | 84.1 | 94.1
O=C(N/N=C/c1cccc([N+](=O)[O-])c1)c1cc2ccccc2o1 | 3.8* | / | / | / | 2.2*
CC1(C)CC(=O)c2cc(C(=O)NCc3ccco3)c(=O)n(-c3ccc(Cl)cc3)c2C1 | 87.9 | 92.6 | 58.9 | 47.6* | 86.0
Cc1ccccc1-n1nc2c(c1NC(=O)c1cc3ccccc3oc1=O)CS(=O)(=O)C2 | 99.0 | 91.8 | 4.2* | 88.2 | 89.9
O=C1C2C3C=CC(C3)C2C(=O)N1CNc1ccc(O)cc1 (stereo not drawn) | 90.8 | 98.9 | 28.9* | 102.3 | 97.9
O=C([C@H](O)c1ccccc1)N1CCC[C@H]1CO | 93.6 | / | / | / | 89.3
Cc1cccc(-n2ncc3c(N4CCCc5ccccc54)ncnc32)c1 | 75.5 | 86.5 | 34.6* | 94.2 | 57.8
O=C(NCc1ccccc1Cl)c1ccc(S(=O)(=O)Nc2cccc(C(F)(F)F)c2)cc1 | 85.8 | / | / | / | 89.7
COc1ccc(-c2cc(C(=O)N3CC4(C)CC3CC(C)(C)C4)no2)cc1 (stereo not drawn) | 44.3 | 85.8 | 82.5 | 103.8 | 38.4
O=S(=O)(Nc1cc(Sc2cccc3cccnc23)c(O)c2ccccc12)c1ccc(F)cc1 | 1.3* | / | / | / | 1.4*
O=c1[nH]c(Nc2nc3ccccc3o2)nc2c1CCCC2 | 3.3* | 55.2 | 16.5* | 5.6* | 2.8*
O=C(CSc1nc2ccccc2c(=O)n1CCCC(=O)N1CCCC1)NCc1ccco1 | 99.5 | 94.5 | 75.7 | 90.5 | 99.2
CCOc1ccc(CCn2c(-c3ccco3)nc3ccccc3c2=O)cc1OCC | 32.3 | 56.7 | 31.8* | 77.7 | 30.4
COc1ccc(/C=C/C(=O)Nc2cccc(N3CCOCC3)c2)cc1OC | 98.8 | / | / | / | 98.6
COCCn1c(C)cc(/C=C2/NC(=O)N(c3ccc(Cl)cc3)C2=O)c1C | 88.7 | / | / | / | 83.6
CCOC(=O)NC(=O)C(=CNc1ccc(C)cc1)C(=O)NC(=O)OCC | 84.5 | / | / | / | 90.1
CCN(CC)c1ccc(NC(=O)c2c(OC)cccc2OC)c(C)c1 | 93.9 | 88.8 | 92.4 | 94.3 | 92.8
CCc1nc2ccccc2c(C(=O)OCC(=O)Nc2ccc(S(=O)(=O)N3CCOCC3)cc2)c1C | 47.1 | 76.8 | 27.9* | 89.7 | 51.1
CC1=C(C)CS(=O)N(S(=O)(=O)c2ccccc2)C1 (stereo not drawn) | 90.7 | 73.9 | 1.8* | 39.5* | 95.8
O=C(N/N=C/c1sc2ccccc2c1O)c1cccc2ccccc12 | 4.1* | / | / | / | 4.3
CCNc1nc(NCC)nc(-n2nc(C)cc2C)n1 | 94.8 | 101.9 | 4.7* | 88.9 | 88.5
CCCCCCCC(=O)NN=C1CCN(Cc2ccccc2)CC1 | 96.8 | / | / | / | 108.6

Screens: PubChem BioAssay, SRMLSC
